Test results: ChEMBL document CHEMBL1137722, “Synthesis and pharmacological evaluation of a novel series of 5-(substituted)aryl-3-(3-coumarinyl)-1-phenyl-2-pyrazolines as novel anti-inflammatory and analgesic agents” (Eur J Med Chem, 2009)

Legend:
[1] = tested on: Rattus norvegicus; assay: Antipyretic activity in yeast-induced pyrexia albino rat model assessed as mean rectal temperature at 135 mg/kg, po administered 30 mins after 18 hrs of yeast challenge measured after 2 hrs postdosing (Rvb=39.2 degC); assay type: functional
[2] = tested on: Rattus norvegicus; assay: Antipyretic activity in yeast-induced pyrexia albino rat model assessed as mean rectal temperature at 135 mg/kg, po administered 30 mins after 18 hrs of yeast challenge measured after 3 hrs postdosing (Rvb=38.9 degC); assay type: functional
[3] = tested on: Rattus norvegicus; assay: Antipyretic activity in yeast-induced pyrexia albino rat model assessed as mean rectal temperature at 135 mg/kg, po administered 30 mins after 18 hrs of yeast challenge measured after 4 hrs postdosing (Rvb=38.7 degC); assay type: functional
[4] = tested on: Rattus norvegicus; assay: Antipyretic activity in yeast-induced pyrexia albino rat model assessed as mean rectal temperature at 135 mg/kg, po administered 30 mins after 18 hrs of yeast challenge measured after 5 hrs postdosing (Rvb=38.2 degC); assay type: functional
[5] = tested on: Rattus norvegicus; assay: Antipyretic activity in yeast-induced pyrexia albino rat model assessed as mean rectal temperature at 135 mg/kg, po administered 30 mins after 18 hrs of yeast challenge measured after 1 hr postdosing (Rvb=39.4 degreeC); assay type: functional
[6] = tested on: Rattus norvegicus; assay: Antipyretic activity in yeast-induced pyrexia albino rat model assessed as temperature index measured by sum of mean rectal temperature changes from 0 to 5 hrs at 135 mg/kg, po administered 30 mins after 18 hrs of yeast challenge (Rvb=39.0 degC); assay type: functional
[7] = tested on: Mus musculus; assay: Acute toxicity in albino mouse assessed as mortality up to 2000 mg/kg, po after 24 hrs; assay type: organism-based; parameters: dose 2000 mg/kg, route oral; settings: in vivo
Summary of the method: (§1)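 Albino mice of either sex (20–25 g), 12 groups of six, fasted 24 h with water available. Given oral doses rising through 10, 20, 100, 200, 1000 and 2000 mg/kg. Watched continuously for 3 h for behavioural, neurological and autonomic signs, then every 30 min for the next 3 h, then up to 24 h or until death. Guideline: OECD.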

[8] = tested on: Mus musculus; assay: Acute toxicity in albino mouse assessed as behavioral response up to 2000 mg/kg, po after 24 hrs; assay type: organism-based; parameters: dose 2000 mg/kg, route oral; settings: in vivo; summary of the method: as §1
[9] = tested on: Rattus norvegicus; assay: Antiinflammatory activity in albino rat acute inflammatory model assessed as inhibition of carrageenan-induced paw edema at 200 mg/kg, po dosed 1 hr before carrageenan challenge measured after 2 hrs relative to control; assay type: functional
Summary of the method: (§2)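 Male albino rats (170–220 g), fasted at least 12 h with water available, groups of six. Oral dosing with 0.5% sodium CMC vehicle control. One hour later, 0.05 ml of 1% carrageenan was injected subplantar into the left hind paw. Paw volume was measured by digital plethysmometer at 0, 2 and 4 h. % inhibition = [1 − treated/control edema volume] × 100, n=6.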

[10] = tested on: Rattus norvegicus; assay: Antiinflammatory activity in albino rat acute inflammatory model assessed as inhibition of carrageenan-induced paw edema at 200 mg/kg, po dosed 1 hr before carrageenan challenge measured after 4 hrs relative to control; assay type: functional; summary of the method: as §2
[11] = Acute toxicity in po dosed albino mouse assessed as maximum tolerated dose; assay type: organism-based; settings: in vivo; summary of the method: as §1
[12] = tested on: Rattus norvegicus; assay: Antipyretic activity in yeast-induced pyrexia albino rat model assessed as mean rectal temperature at 200 mg/kg, po administered 30 mins after 18 hrs of yeast challenge measured after 1 hr postdosing (Rvb=39.4 degC); assay type: functional
[13] = tested on: Mus musculus; assay: Analgesic activity in albino mouse assessed as protection against glacial acetic acid-induced writhing response at 200 mg/kg, po pretreated 0.5 hrs before glacial acetic acid challenge measured for 15 mins; assay type: functional
Summary of the method: (§3)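 Albino mice of either sex (20–25 g). Mice were pre-screened the day before for writhing, and only responders were used. Compound was given orally as a suspension in 0.5% sodium CMC 30 min before glacial acetic acid challenge. Stretching episodes were counted for 15 min. Results are the group mean, n=6, with % protection against control.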

[14] = tested on: Rattus norvegicus; assay: Antiinflammatory activity in albino rat chronic arthritis model assessed as inhibition of Freund's adjuvant-induced paw edema at 200 mg/kg, po administered on day 16 to 19 post Freund's adjuvant challenge measured on day 19 relative to control; assay type: functional
Summary of the method: (§4)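 Male albino rats (150–230 g) received 0.1 ml heat-killed M. tuberculosis (Freund's complete adjuvant) into the left hind footpad on day 1. Rats with developed arthritis on day 15 were split into groups of six. Dosing was oral, days 16–19, with 1 ml 0.5% sodium CMC as control. Paw volume, body weight and secondary lesions were recorded daily. % inhibition was calculated from day 15, n=6.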

[15] = tested on: Rattus norvegicus; assay: Antipyretic activity in yeast-induced pyrexia albino rat model assessed as mean rectal temperature at 200 mg/kg, po administered 30 mins after 18 hrs of yeast challenge measured after 2 hrs postdosing (Rvb=39.2 degC); assay type: functional
[16] = tested on: Rattus norvegicus; assay: Antipyretic activity in yeast-induced pyrexia albino rat model assessed as mean rectal temperature at 200 mg/kg, po administered 30 mins after 18 hrs of yeast challenge measured after 3 hrs postdosing (Rvb=38.9 degC); assay type: functional
[17] = tested on: Rattus norvegicus; assay: Antipyretic activity in yeast-induced pyrexia albino rat model assessed as mean rectal temperature at 200 mg/kg, po administered 30 mins after 18 hrs of yeast challenge measured after 4 hrs postdosing (Rvb=38.7 degC); assay type: functional
[18] = tested on: Rattus norvegicus; assay: Antipyretic activity in yeast-induced pyrexia albino rat model assessed as mean rectal temperature at 200 mg/kg, po administered 30 mins after 18 hrs of yeast challenge measured after 5 hrs postdosing (Rvb=38.2 degC); assay type: functional
[19] = tested on: Rattus norvegicus; assay: Antipyretic activity in yeast-induced pyrexia albino rat model assessed as temperature index measured by sum of mean rectal temperature changes from 0 to 5 hrs at 200 mg/kg, po administered 30 mins after 18 hrs of yeast challenge (Rvb=39.6 degC); assay type: functional
[20] = tested on: Rattus norvegicus; assay: Gastrointestinal toxicity in starved albino rat stress model assessed as ulcer index at 200 mg/kg, po after 7 hrs; assay type: organism-based; parameters: dose 200 mg/kg, route oral; settings: in vivo
Summary of the method: (§5)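 Albino rats of either sex, 170–250 g, six per group, starved 48 h with water ad libitum. Dosed orally as a suspension in 0.5% sodium CMC, test compounds at 200 mg/kg b.w. Killed 7 h later. Stomach opened along the greater curvature and everted. Ulcer index from lesion counts in five size classes, ranging from pinpoint to >4 mm diameter.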

[21] = tested on: Rattus norvegicus; assay: Antipyretic activity in yeast-induced pyrexia albino rat model assessed as temperature index measured by sum of mean rectal temperature changes from 0 to 5 hrs at 200 mg/kg, po administered 30 mins after 18 hrs of yeast challenge (Rvb=39.2 degC); assay type: functional
[22] = tested on: Mus musculus; assay: Analgesic activity in albino mouse assessed as protection against glacial acetic acid-induced writhing response at 30 mg/kg, po pretreated 0.5 hrs before glacial acetic acid challenge measured for 15 mins; assay type: functional; summary of the method: as §3
[23] = tested on: Rattus norvegicus; assay: Gastrointestinal toxicity in starved po dosed albino rat stress model assessed as ulcer index after 7 hrs; assay type: organism-based; settings: in vivo; summary of the method: as §5
[24] = tested on: Rattus norvegicus; assay: Antiinflammatory activity in albino rat acute inflammatory model assessed as inhibition of carrageenan-induced paw edema at 13.5 mg/kg, po dosed 1 hr before carrageenan challenge measured after 2 hrs relative to control; assay type: functional; summary of the method: as §2
[25] = tested on: Rattus norvegicus; assay: Antiinflammatory activity in albino rat acute inflammatory model assessed as inhibition of carrageenan-induced paw edema at 13.5 mg/kg, po dosed 1 hr before carrageenan challenge measured after 4 hrs relative to control; assay type: functional; summary of the method: as §2
[26] = tested on: Rattus norvegicus; assay: Antiinflammatory activity in albino rat chronic arthritis model assessed as inhibition of Freund's adjuvant-induced paw edema at 13.5 mg/kg, po administered on day 16 to 19 post Freund's adjuvant challenge measured on day 19 relative to control; assay type: functional; summary of the method: as §4
[27] = tested on: Rattus norvegicus; assay: Antipyretic activity in yeast-induced pyrexia albino rat model assessed as temperature index measured by sum of mean rectal temperature changes from 0 to 5 hrs at 200 mg/kg, po administered 30 mins after 18 hrs of yeast challenge (Rvb=39.4 degreeC); assay type: functional
[28] = tested on: Rattus norvegicus; assay: Antipyretic activity in yeast-induced pyrexia albino rat model assessed as temperature index measured by sum of mean rectal temperature changes from 0 to 5 hrs at 200 mg/kg, po administered 30 mins after 18 hrs of yeast challenge (Rvb=39.3 degC); assay type: functional

CC(=O)Nc1ccc(O)cc1 [ACETAMINOPHEN]
Activity [1]: 38 °C
Activity [2]: 37.6 °C
Activity [3]: 37.3 °C
Activity [4]: 37 °C
Activity [5]: 38.4 °C
Activity [6]: -6.7 °C

O=c1oc2ccccc2cc1C1=NN(c2ccccc2)[C@@H](c2cccc([N+](=O)[O-])c2)C1
Activity [7]: Non-toxic
Activity [8]: Toxic
inhibition in vivo at 200 mg/kg [9]: 26.1%
inhibition in vivo at 200 mg/kg [10]: 31.2%

O=c1oc2ccccc2cc1C1=NN(c2ccccc2)[C@@H](c2ccccc2)C1
Activity [7]: Non-toxic
inhibition in vivo at 200 mg/kg [9]: 27.2%
inhibition in vivo at 200 mg/kg [10]: 32.7%
MTD [11]: 2000 mg/kg

O=c1oc2ccccc2cc1C1=NN(c2ccccc2)[C@@H](c2ccc(O)cc2)C1
Activity [7]: Non-toxic
inhibition in vivo at 200 mg/kg [9]: 28.8%
inhibition in vivo at 200 mg/kg [10]: 34.6%
MTD [11]: 2000 mg/kg

COc1cccc([C@H]2CC(c3cc4ccccc4oc3=O)=NN2c2ccccc2)c1
Activity [7]: Non-toxic
Activity [12]: 39.4 °C
Activity [13]: 35%
inhibition in vivo at 200 mg/kg [9]: 38.3%
inhibition in vivo at 200 mg/kg [10]: 61.5%
inhibition in vivo at 200 mg/kg [14]: 20.9%
Activity [15]: 38.8 °C
Activity [16]: 38.6 °C
Activity [17]: 38.2 °C
Activity [18]: 37.9 °C
Activity [19]: -5.1 °C
UI [20]: 2.12
MTD [11]: 2000 mg/kg

O=c1oc2ccccc2cc1C1=NN(c2ccccc2)[C@@H](c2ccc(Cl)cc2Cl)C1
Activity [7]: Non-toxic
Activity [12]: 38.9 °C
Activity [13]: 59%
inhibition in vivo at 200 mg/kg [9]: 56.7%
inhibition in vivo at 200 mg/kg [10]: 67.5%
inhibition in vivo at 200 mg/kg [14]: 45.4%
Activity [15]: 38.6 °C
Activity [16]: 38.1 °C
Activity [17]: 37.8 °C
Activity [18]: 37.2 °C
Activity [21]: -5.4 °C
UI [20]: 2.67
MTD [11]: 2000 mg/kg

COc1ccc([C@H]2CC(c3cc4ccccc4oc3=O)=NN2c2ccccc2)cc1
Activity [7]: Non-toxic
Activity [8]: Toxic
inhibition in vivo at 200 mg/kg [9]: 24.8%
inhibition in vivo at 200 mg/kg [10]: 36.2%

CC(=O)Oc1ccccc1C(=O)O [ASPIRIN]
Activity [22]: 67%
UI [23]: 4.33

O=c1oc2ccccc2cc1C1=NN(c2ccccc2)[C@@H](c2ccccc2[N+](=O)[O-])C1
Activity [7]: Non-toxic
Activity [8]: Toxic
inhibition in vivo at 200 mg/kg [9]: 24.7%
inhibition in vivo at 200 mg/kg [10]: 26.6%

CN(C)c1ccc([C@H]2CC(c3cc4ccccc4oc3=O)=NN2c2ccccc2)cc1
Activity [7]: Non-toxic
Activity [8]: Toxic
inhibition in vivo at 200 mg/kg [9]: 28.4%
inhibition in vivo at 200 mg/kg [10]: 40.1%

O=C(O)Cc1ccccc1Nc1c(Cl)cccc1Cl [DICLOFENAC]
inhibition in vivo at 13.5 mg/kg [24]: 63.7%
inhibition in vivo at 13.5 mg/kg [25]: 78.7%
inhibition in vivo at 13.5 mg/kg [26]: 53%

O=c1oc2ccccc2cc1C1=NN(c2ccccc2)[C@@H](c2ccc(F)cc2)C1
Activity [7]: Non-toxic
Activity [12]: 39.2 °C
Activity [13]: 55%
inhibition in vivo at 200 mg/kg [9]: 44.9%
inhibition in vivo at 200 mg/kg [10]: 66.7%
inhibition in vivo at 200 mg/kg [14]: 40.5%
Activity [15]: 38.3 °C
Activity [16]: 37.9 °C
Activity [17]: 37.7 °C
Activity [18]: 37.1 °C
Activity [27]: -6.6 °C
UI [20]: 1.66
MTD [11]: 2000 mg/kg

Cc1ccc([C@H]2CC(c3cc4ccccc4oc3=O)=NN2c2ccccc2)cc1
Activity [7]: Non-toxic
Activity [8]: Toxic
inhibition in vivo at 200 mg/kg [9]: 30.1%
inhibition in vivo at 200 mg/kg [10]: 38%

O=c1oc2ccccc2cc1C1=NN(c2ccccc2)[C@@H](c2ccc(Cl)cc2)C1
Activity [7]: Non-toxic
Activity [12]: 39.1 °C
Activity [13]: 41%
inhibition in vivo at 200 mg/kg [9]: 39.2%
inhibition in vivo at 200 mg/kg [10]: 64.7%
inhibition in vivo at 200 mg/kg [14]: 39.1%
Activity [15]: 38.9 °C
Activity [16]: 38.5 °C
Activity [17]: 38.1 °C
Activity [18]: 38 °C
Activity [28]: -3.9 °C
UI [20]: 2.33
MTD [11]: 2000 mg/kg

O=c1oc2ccccc2cc1C1=NN(c2ccccc2)[C@@H](/C=C/c2ccccc2)C1
Activity [7]: Non-toxic
Activity [8]: Toxic
inhibition in vivo at 200 mg/kg [9]: 26.7%
inhibition in vivo at 200 mg/kg [10]: 42.5%
